Compounds with a hit are over-represented: about 2.9% of the library has one in this group of screens.
TRPC6 inhibitor: blocks the mouse TRPC6 cation channel; Q61143; HEK293-TRPC6, membrane potential dye, ACh-evoked depolarization; stronger effect = lower value; B-score at 10 µM; actives 1.1% (n = 310,000); AID 2553;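 active = B-score under library mean minus 3 SD, initial fluorescence not abnormally high, positive integrated signal ratio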;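 also: B-score derived from integrated fluorescence ratio over the kinetic read; more negative B-score means stronger inhibition of depolarization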
TRPC4 potent: allosterically enhances the mouse TRPC4 cation channel; Q9QUQ5; HEK293 TRPC4beta/mu-opioid, DAMGO EC20, Fluo-4 Ca2+ flux; stronger effect = higher value; actives 0.42% (n = 310,000); B-score at 10 µM;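 active = B-score of calcium response area above 5 SD of library B-scores, with initial fluorescence ratio within 5 SD of library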;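 also: B-score of integrated fluorescence ratio over time as area under calcium response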
Target sequence (Q9QUQ5 whole entry, looked up): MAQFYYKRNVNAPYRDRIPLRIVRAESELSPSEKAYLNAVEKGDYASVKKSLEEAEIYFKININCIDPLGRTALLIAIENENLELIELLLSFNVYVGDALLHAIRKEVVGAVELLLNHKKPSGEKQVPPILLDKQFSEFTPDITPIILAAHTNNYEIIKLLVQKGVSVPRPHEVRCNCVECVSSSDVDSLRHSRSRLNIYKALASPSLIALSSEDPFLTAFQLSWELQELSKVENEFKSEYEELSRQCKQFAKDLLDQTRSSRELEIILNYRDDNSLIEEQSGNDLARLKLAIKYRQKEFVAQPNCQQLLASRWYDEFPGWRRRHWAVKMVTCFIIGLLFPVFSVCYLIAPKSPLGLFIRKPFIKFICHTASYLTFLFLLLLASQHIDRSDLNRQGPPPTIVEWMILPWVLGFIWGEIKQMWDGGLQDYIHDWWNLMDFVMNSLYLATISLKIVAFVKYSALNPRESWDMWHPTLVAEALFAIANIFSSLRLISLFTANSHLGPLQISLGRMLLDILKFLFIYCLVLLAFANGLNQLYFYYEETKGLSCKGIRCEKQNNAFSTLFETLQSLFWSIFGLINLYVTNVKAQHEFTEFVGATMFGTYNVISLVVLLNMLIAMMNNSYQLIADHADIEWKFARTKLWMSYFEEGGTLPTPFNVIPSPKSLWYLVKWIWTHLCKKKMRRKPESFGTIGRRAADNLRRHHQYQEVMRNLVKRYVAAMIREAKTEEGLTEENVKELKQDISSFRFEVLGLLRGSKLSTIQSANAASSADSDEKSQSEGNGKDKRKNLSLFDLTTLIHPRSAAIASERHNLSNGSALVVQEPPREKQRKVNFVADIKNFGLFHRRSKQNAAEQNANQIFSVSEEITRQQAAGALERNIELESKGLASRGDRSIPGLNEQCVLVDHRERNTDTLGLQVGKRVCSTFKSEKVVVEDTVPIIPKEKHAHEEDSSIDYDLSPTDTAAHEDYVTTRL
TRPC6 activator: activators of mouse TRPC6 channel | B-score at 10 µM | AID 2550 | actives 0.13% (n = 310,000) | Q61143 | HEK293-TRPC6 membrane potential dye fluorescence; stronger effect = higher value;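 active = B-score of the integrated fluorescence ratio above library mean plus 3 SD, and starting fluorescence ratio within library mean plus 5 SD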;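 also: higher score means more depolarization so channel activation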
Kir21 inh: Kir2.1 (mouse) channel inhibition | P35561 | HEK293-Kir2.1, FluxOR thallium flux fluorescence; stronger effect = lower value | B-score at 10 µM | actives 0.85% (n = 310,000) | AID 1672;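 active = fluorescence ratio B-score at or below minus 3 SD of library scores, with starting-brightness B-score within 2 SD, cut at about -4.2 in these data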;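 also: channel flux triggered by added potassium and thallium sulfate stimulus; B-score of peak minus minimum fluorescence over baseline after thallium stimulus; more negative B-score means stronger Kir2.1 block with less thallium influx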
TRPC4 block: TRPC4 (mouse) channel inhibition | Q9QUQ5 | HEK293 TRPC4beta/mu-opioid, DAMGO-evoked Fluo4 calcium flux; stronger effect = lower value | B-score at 10 µM | actives 0.39% (n = 300,000) | AID 2247;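 active = B-score over 3 SD under the library average, no early fluorescence shift, positive overall ratio signal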
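material = TRPC4beta/mu-opioid receptor HEK293 cell line | probe or stimulus = sequential submaximal and maximal DAMGO stimulation | compound dosing = one concentration per compound | measured by = Fluo4 Ca2+ flux fluorescence | evaluation = integrated fluorescence ratio relative to baseline, converted to per-well B score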
TRPC4 agonist: activators of mouse TRPC4 channel; Q9QUQ5; HEK293 TRPC4beta/mu-opioid, Fluo4 calcium fluorescence; stronger effect = higher value; B-score at 10 µM; actives 0.49% (n = 310,000);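 active = B-score above 5 SD of library B-scores, and initial fluorescence ratio not above library mean plus 5 SD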;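 also: positive B-score marks a calcium rise read as TRPC4 activation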
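System: HEK293 cells stably co-expressing mouse TRPC4beta and mu-opioid receptor; Schedule: Fluo4 dye loading 45 min at room temperature, 110 s recording; Detection: Fluo4 fluorescence, kinetic; Evaluation: B-scored integrated calcium fluorescence ratio; Controls: buffer (low) and maximal DAMGO (high).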
TRPC4 spec 2: mouse TRPC4 off-target activity of TRPC6 inhibitors, second screen; shares compounds with TRPC6 inhibitor; HEK293 TRPC4/MOR, membrane potential dye fluorescence; channel activated by saturating DAMGO dose; inhibition, % at 10 µM; actives 42% (n = 920); AID 2776;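 active = compounds whose fluorescence signal differed from control wells by over 3 SD, either direction, in both duplicate plates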
TRPC4 spec: tests whether TRPC6 inhibitors also affect mouse TRPC4. shares compounds with TRPC6 inhibitor. HEK293 TRPC4/mu-opioid, membrane potential fluorescence. activity change, negative = inhibition, % at 10 µM. actives 61% (n = 920);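 active = rise or fall in signal beyond 3 SD of buffer-only wells in both replicate plates, either sign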;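 also: integrated kinetic ratio of fluorescence range over baseline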
HEK293 MPD ctr 2-1: second check of TRPC6 inhibitor effects in parental HEK293 cells | actives 31% (n = 920) | shares compounds with TRPC6 inhibitor | parental HEK293 membrane potential dye fluorescence; maximal acetylcholine challenge after compound addition | signal change vs control, % at 10 µM | AID 2779;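 active = membrane potential signal moving either way by over 3 SD of the maximum-effect control, in both duplicate plates, meaning non-specific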
HEK293 MPD ctr-1: counter-screen for TRPC6 inhibitors: effect in parental HEK293 cells; shares compounds with TRPC6 inhibitor; parental HEK293 membrane potential dye fluorescence; membrane potential signal change, % at 10 µM; actives 60% (n = 920); AID 2780;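 active = membrane potential signal shifting up or down by more than 3 SD of buffer-only wells, on both duplicate plates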
HEK293 MPD ctr-2: parental HEK293 nonspecific activity of TRPC6 modulators; AID 488924; membrane potential dye fluorescence; actives 51% (n = 2,400); shares compounds with TRPC6 inhibitor; membrane potential signal change, % at 10 µM;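 active = membrane potential signal moves up or down beyond 5 SD from buffer-only wells, on both duplicate plates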
HEK293 MPD ctr 2-2: second check of TRPC6 modulator effects in parental HEK293 cells. inhibition, % at 10 µM. shares compounds with TRPC6 inhibitor. actives 14% (n = 2,400). membrane potential dye fluorescence; after compound, maximal acetylcholine stimulation;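 active = membrane potential signal drops by more than 5 SD from the mean control signal, in both duplicate plates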;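 also: plate controls were acetylcholine ECmax control wells for no effect and buffer only wells for full effect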
TRPC4 ctr mod: selectivity of TRPC6 modulators against mouse TRPC4; shares compounds with TRPC6 inhibitor; percent change from control (negative = decrease, positive = increase), % at 10 µM; AID 488927; HEK293 TRPC4/mu-opioid, membrane potential fluorescence; actives 69% (n = 2,400);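 active = membrane potential signal moved up or down beyond 5 SD of buffer control wells, in both duplicate plates, actives on both sides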;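 also: plate controls were assay buffer wells for no effect and DAMGO maximal-effect wells for full effect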
TRPC4/MOR inh 2: mouse TRPC4 off-target activity of TRPC6 modulators, second screen | shares compounds with TRPC6 inhibitor | HEK293 TRPC4/mu-opioid, membrane potential dye fluorescence; stimulated with maximal-effect DAMGO | inhibition, % at 10 µM | actives 55% (n = 2,400);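 active = drop in membrane potential signal beyond 5 SD of the control wells in both duplicate plates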;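 also: TRPC4 counter screen for TRPC6 hits run under conditions tuned for TRPC6 not TRPC4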
TRPC6 block conf: confirmation of mouse TRPC6 inhibitors; actives 43% (n = 3,300); HEK293-TRPC6, membrane potential dye, ACh-evoked depolarization; shares compounds with TRPC6 inhibitor; inhibition, % at 10 µM;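 active = fluorescence ratio falls more than 5 SD below the full-stimulation control mean, in both duplicate runs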;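 also: integrated fluorescence ratio of peak minus minimum over baseline after agonist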
TRPC6 act conf: confirmation of mouse TRPC6 activators | HEK293-TRPC6 membrane potential dye fluorescence, FDSS | activation, % at 10 µM | actives 11% (n = 2,800) | AID 488961 | shares compounds with TRPC6 inhibitor;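 active = ratio signal rise beyond 5 SD above unstimulated control wells' mean, seen in both duplicate runs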;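 also: plate controls were buffer EC0 wells for no effect and acetylcholine ECmax response for full effect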
Starred values were filed as active, the others as inactive; i = inactive; · = not tested or not shown.

SMILES	TRPC6 inhibitor	TRPC4 potent	TRPC6 activator	Kir21 inh	TRPC4 block	TRPC4 agonist	HEK293 MPD ctr-2	HEK293 MPD ctr 2-2	TRPC4 ctr mod	TRPC4/MOR inh 2	TRPC6 block conf	TRPC6 act conf	others
Cc1cccc(NC(=O)COc2ccc(/C=C\c3[nH]c(=O)[nH]c(=O)c3[N+](=O)[O-])cc2)c1	i	i	14*	0.21	i	i	i	i	i	i	i	i
N=c1c(-c2nc3ccccc3[nH]2)cc(C(=O)c2cccs2)nn1-c1ccc(Cl)cc1	-6.2*	i	i	0.05	i	i	i	i	-19%*	56%*	i	i
CCOc1cc(/C=C/C(=O)c2ccc(OC)c(CN3CCOCC3)c2)cc(Br)c1O	i	i	20*	-2	i	i	184%*	i	26%*	i	i	42%*
CCOc1cccc2sc(N(CCN(CC)CC)C(=O)c3cccc(N4C(=O)CCC4=O)c3)nc12	i	i	i	-0.9	i	i	·	·	·	·	·	·
O=C(CSc1c2c(nc3ccc(Cl)cc13)CCCC2)NCCCN1CCOCC1	-11*	i	i	0.1	i	i	·	·	·	·	i	i	TRPC4 spec 2=i;TRPC4 spec=i;HEK293 MPD ctr 2-1=34%*;HEK293 MPD ctr-1=i
O=C(c1cccs1)N1CCN(C23CC4CC(CC(C4)C2)C3)CC1	-6.3*	i	i	0.47	i	i	114%*	i	18%*	i	44%*	·
CN(C(=O)c1nn(C)c2c1CS(=O)(=O)c1ccccc1-2)c1cccc(Cl)c1	-5.6*	i	i	0.46	i	i	98%*	i	21%*	i	50%*	·
CCOC(=O)c1nnn2c1nc(N1CCN(C)CC1)c1ccccc12	-8.4*	i	i	-0.03	i	i	-238%*	74%*	-42%*	53%*	61%*	i
Cc1ccc(Nc2nc(C(=O)NCc3ccco3)cs2)cc1	i	i	i	-0.96	i	i	·	·	·	·	·	·
Cc1nc(CN2CCN(Cc3nc(C(c4ccccc4)c4ccccc4)no3)CC2)cs1	-6.4*	i	i	-0.16	i	i	101%*	i	10%*	i	48%*	·
CCn1cnc2cc(NCc3ccc(Cl)cc3)ccc21	-5.6*	i	i	-0.35	i	i	i	i	i	40%*	48%*	i
CN1CCN(Cc2coc3c(Cl)cc(Cl)cc3c2=O)CC1	i	i	i	-0.27	i	i	·	·	·	·	·	·
CCN(CC)CC(=O)Nc1c2c(nc3ccccc13)N(C)CC2	-7.5*	i	i	-0.77	i	i	-213%*	i	-30%*	54%*	48%*	i
CC1CCN(CC(=O)Nc2ccc(N3CCCCCC3)cc2)CC1	-5.4*	i	i	-2.5	i	i	i	i	-17%*	38%*	i	i
Cc1csc2c(N3CCCCC3)ncnc12	i	i	i	0.44	i	i	·	·	·	·	·	·
COC(=O)c1ccc(S(=O)(=O)NC(C)(C)C)n1C	i	i	i	0.91	i	i	·	·	·	·	·	·
CS(=O)(=O)N(CC(=O)N1CCc2ccccc2C1)c1cccc([N+](=O)[O-])c1	i	i	i	-0.69	i	i	·	·	·	·	·	·
O=C(NCc1ccccn1)C1CC(c2ccccc2O)=NO1 (stereo not drawn)	-5.4*	i	i	-1.5	i	i	i	i	i	i	i	i
COc1ccccc1Nc1c2ccccc2nc2ccccc12	-6.7*	i	i	-5*	i	i	-182%*	i	-36%*	68%*	50%*	i
C=CCc1cccc(CNc2nc3ccccc3n2C(C)C)c1O	i	i	i	0.01	i	i	·	·	·	·	·	·
CC(Oc1ccc2ccccc2c1)C(=O)NNC(=O)Nc1ccccc1F (stereo not drawn)	i	i	i	0.62	i	i	·	·	·	·	·	·
CCCC(c1nnnn1Cc1cccs1)N1CCN(C)CC1 (stereo not drawn)	i	i	i	-0.21	i	i	·	·	·	·	·	·
COc1cccc(CNC(=O)C2CCN(S(=O)(=O)c3cccc4nonc34)CC2)c1	i	i	i	0.1	i	i	·	·	·	·	·	·
COc1ccc(C2c3c(ncn(CCCO)c3=N)Oc3ccc4ccccc4c32)cc1OC (stereo not drawn)	i	i	i	-2.2	i	i	·	·	·	·	·	·
Cc1cc(C)c(S(=O)(=O)NCc2ccc3c(c2)OCO3)c(C)c1	i	i	i	-1.1	i	i	·	·	·	·	·	·
O=C(NC(=S)NCc1ccco1)c1ccccc1[N+](=O)[O-]	i	i	i	0.01	i	i	·	·	·	·	·	·
